Measurements: publication PMC2849840 (Molecular pharmaceutics, 2010)
Each block holds one compound with its values, some of them ahead of it.

Columns and labels:
[1] = tested on: ATP production in MDCK-MDR1 cells; experiment: ATP assay; format: cell-based; settings: 20 mM HEPES in culture medium
Method in brief: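 MDCK-MDR1 cells grown in DMEM with 10% heat-inactivated calf serum at 37 °C, 5% CO2, in 96-well plates for 6–7 days to full confluence, in medium without HEPES (Set 1) or with 20 mM HEPES (Set 2). Cells lysed for […]; ATP in lysate read by luminescence kit, with protein measured by Bradford. At least triplicate; mean ± SD.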

MDCK-MDR1 cells [2] = experiment: Uptake of radiolabelled substrates into MDCK-MDR1 cells in DPBS with HEPES
MDCK-MDR1 cells [3] = tested on: MDCK-MDR1 cells
MDCK-MDR1 cells [4] = format: in vitro ADME
[5] = Bidirectional transepithelial transport of [3H]lopinavir across MDCK-MDR1 cells; format: in vitro ADME; settings: dog, MDCK-MDR1, 37 °C; for Papp A→B at 0.5 μCi/mL: MDCK-MDR1, pH 7.4, PappA-B; for Papp B→A at 0.5 μCi/mL: MDCK-MDR1, pH 7.4, PappB-A

Compound: O=S(=O)(O)CCN1CCN(CCO)CC1 [HEPES, 4-(2-hydroxyethyl)-1-piperazineethanesulfonic acid]
elevation of ATP production, Set 2 compared to Set 1 [1]: 70%

Compound: N[C@@H](CCC(=O)O)C(=O)O [glutamic acid]
elevation of uptake over the control (MDCK-MDR1 cells [2]; 15 mM HEPES): about 30% | elevation of uptake over the control (MDCK-MDR1 cells [2]; 25 mM HEPES): ~45%

Compound: Cc1cccc(C)c1OCC(=O)N[C@@H](Cc1ccccc1)[C@@H](O)C[C@H](Cc1ccccc1)NC(=O)[C@H](C(C)C)N1CCCNC1=O [lopinavir]
accumulation into cells versus control (0 mM HEPES) (MDCK-MDR1 cells [3]): significant reduction | accumulation by Set 2 cells compared with Set 1 cells (MDCK-MDR1 cells [4]; Set 2 grown with 20 mM HEPES, Set 1 without, 0, 15, 25 mM HEPES in DPBS): significantly less | accumulation by Set 2 cells compared to Set 1 cells (MDCK-MDR1 cells [4]; in the presence of 1 μM or 2 μM unlabelled lopinavir, DPBS with 25 mM HEPES): higher accumulation | elevation of accumulation, Set 2 versus Set 1 cells (MDCK-MDR1 cells [4]; in the presence of 5 μM unlabelled lopinavir, DPBS with 25 mM HEPES): not statistically different | Papp A→B at 0.5 μCi/mL ([5]; 25 mM HEPES in DPBS): 22.8 ± 1.03 ×10⁻⁶ cm/s | Papp A→B at 0.5 μCi/mL ([5]; Control (0 mM HEPES) in DPBS): 30.2 ± 2.56 ×10⁻⁶ cm/s | Papp B→A at 0.5 μCi/mL ([5]; 25 mM HEPES in DPBS): 165 ± 11.1 ×10⁻⁶ cm/s | Papp B→A at 0.5 μCi/mL ([5]; Control (0 mM HEPES) in DPBS): 148 ± 7.92 ×10⁻⁶ cm/s

Results, then the compound that gave them:

change of uptake in the presence of HEPES (MDCK-MDR1 cells [2]; 15 and 25 mM HEPES): no significant change
Compound: N[C@@H](Cc1ccccc1)C(=O)O [phenylalanine]

accumulation into cells versus control (0 mM HEPES) (MDCK-MDR1 cells [3]): significant reduction
Compound: CC(C)c1nc(CN(C)C(=O)N[C@H](C(=O)N[C@@H](Cc2ccccc2)C[C@H](O)[C@H](Cc2ccccc2)NC(=O)OCc2cncs2)C(C)C)cs1 [ritonavir]
